# Key:
# bovine Capthesin B = conditions: read-out: bovine Cathepsin B IC50; cited from earlier work
# plasmid (pBR322) DNA = test: Electrophoresis mobility shift assay with plasmid DNA; format: binding
# [1] = test system: human colon adenocarcinoma cell line HT-29; test: Cytotoxicity, MTT assay, HT-29 cells; format: cell-based; conditions: read-out: IC50 HT-29, 24h incubation
# How it was run: (§1)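 Cells were kindly donated by a university culture unit. They were grown in DMEM with 10% FBS and 1% penicillin/streptomycin/amphotericin B at 37°C and 5% CO2. Monolayers (~5×10^4) were grown 72 h, then exposed 24 h to test compound (0–100 μM; diluted from fresh DMSO stock; final DMSO ≤0.6% v/v). MTT was added for 3.5 h, formazan dissolved in DMSO, and A570 read (690 nm background). IC50 is mean ±SE of three experiments, triplicate microcultures.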
# MDA-MB-231 cells = test: ApoTox-Glo Triplex assay; format: cell-based, human; conditions: 10.7 μM, 24 h
# [2] = test system: human breast adenocarcinoma MDA-MB 231 cell line; test: Cytotoxicity, XTT assay, MDA-MB-231 cells; format: cell-based; conditions: read-out: IC50 MDA-MB-231, 24h incubation
# How it was run: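 Cells kept adherent in DMEM with penicillin/streptomycin and 10% FBS (37°C, 5% CO2/[…]). Seeded at 5×10^3 cells/well in phenol red-free, antibiotic-free DMEM with 10% FBS and 2 mM L-glutamine, and grown 24 h. Test compound added at 0.1–50 μM final for 24 h. XTT added at 0.3 mg/mL final for 4 h, then A450 read. Survival is the treated/untreated absorbance ratio. IC50 given as mean (±SE) of three independent experiments, triplicate microcultures per concentration.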
# [3] = Stability in solution by 1H-NMR spectroscopy; format: physicochemical; conditions: D2O, PBS-D2O or neat DMSO-d6
# [4] = test system: human breast adenocarcinoma cell line MCF7; test: Cytotoxicity, MTT assay, MCF-7 cells; format: cell-based; conditions: read-out: IC50 MCF-7, 24h incubation
# How it was run: as §1
# [5] = test system: human cervical carcinoma cell line HeLa; test: Cytotoxicity, MTT assay, HeLa cells; format: cell-based; conditions: read-out: IC50 HeLa, 24h incubation, 1% DMSO stock diluted with medium
# How it was run: as §1
# [6] = molecular target: Human serum albumin (HSA) (Homo sapiens, UniProt P02768); test: HSA tryptophan fluorescence quenching; format: binding; conditions: HSA 10 μM, complex 10–100 μM
# Sequence of Human serum albumin (HSA) (P02768 25-609): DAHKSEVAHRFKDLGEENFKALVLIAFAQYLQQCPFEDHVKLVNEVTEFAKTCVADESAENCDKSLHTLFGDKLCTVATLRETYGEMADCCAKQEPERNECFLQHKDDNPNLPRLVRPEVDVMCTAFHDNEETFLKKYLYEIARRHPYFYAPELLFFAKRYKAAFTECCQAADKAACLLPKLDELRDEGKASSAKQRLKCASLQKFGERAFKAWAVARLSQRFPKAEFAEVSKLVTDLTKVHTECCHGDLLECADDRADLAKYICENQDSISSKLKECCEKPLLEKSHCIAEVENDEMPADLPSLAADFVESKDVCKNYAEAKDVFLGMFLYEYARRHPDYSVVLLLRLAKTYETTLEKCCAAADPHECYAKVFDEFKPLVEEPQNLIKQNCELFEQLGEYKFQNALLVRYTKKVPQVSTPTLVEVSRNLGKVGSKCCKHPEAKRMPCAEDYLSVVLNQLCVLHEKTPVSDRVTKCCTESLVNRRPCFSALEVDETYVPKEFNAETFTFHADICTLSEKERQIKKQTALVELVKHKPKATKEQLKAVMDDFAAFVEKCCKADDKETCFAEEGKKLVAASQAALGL
# How it was run: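 HSA (10 μM) in phosphate buffer (pH 7.4) received ten successive additions from an 8 mM DMSO stock of test compound, giving final 10–100 μM. Trp emission was recorded at room temperature, 300–450 nm, excitation 295 nm, 240 s after each addition. Compound, buffer and DMSO fluorescence were negligible. Data were fitted to F0/F = 1 + KSV[Q].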
# [7] = test system: non-tumorigenic human embryonic kidney cells HEK-293T; test: Cytotoxicity, XTT assay, HEK-293T cells; format: cell-based; conditions: read-out: IC50 HEK-239T, 24h incubation
# How it was run: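 Cells were maintained in DMEM with 100 U/mL penicillin, 100 μg/mL streptomycin and 10% FBS, humidified, 37°C, 5% CO2/[…]. Seeding was 5×10^3 cells/well in phenol red-free, antibiotic-free DMEM with 10% FBS and 2 mM L-glutamine, grown 24 h. Test compound (final 0.1–50 μM) was given for 24 h or 48 h. XTT (final 0.3 mg/mL) ran 4 h, read at 450 nm. Survival was taken as treated/untreated absorbance. IC50 is mean ±SE of three experiments, triplicate microcultures.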
molecule,measurement,setting,value
Cc1ccc(C(C)C)cc1.[Cl][Ru]([Cl])[PH]12CN3CN(CN(C3)C1)C2 [RAPTA-C],IC50,bovine Capthesin B,2.5 µM
Cc1ccccc1.[Cl][Ru]([Cl])[PH]12CN3CN(CN(C3)C1)C2 [RAPTA-T],IC50,bovine Capthesin B,1.5 µM
"N.N.[Cl][Pt][Cl] [cisplatin, cis-diamminedichloroplatinum (II), reference compound]",effect on electrophoretic mobility of plasmid DNA,"plasmid (pBR322) DNA; 37°C, 20 h, Tris/HCl buffer, drug/DNA ratio up to 2.0",both increase and decrease the mobility of the OC and the CCC forms
G1-[[NCPh(o-N)Ru(η^6-p-cymene)Cl]Cl]4 [Compound 17],IC50,[1],5.6 ± 0.1 µM
same,necrotic cells,MDA-MB-231 cells,27%
same,reduction of MDA-MB-231 viability,MDA-MB-231 cells,ca. 58%
same,treated cells remaining viable,MDA-MB-231 cells,42%
same,apoptotic cells,MDA-MB-231 cells; caspase-3/-7 activity,16%
same,IC50,[2],6.1 ± 1 µM
same,stability by 1H-NMR over 72 hours,[3],did not observe changes
same,IC50,[4],6.9 ± 0.5 µM
same,IC50,[5],8.1 ± 0.4 µM
same,"interaction with plasmid DNA at acidic, neutral and basic pH","plasmid (pBR322) DNA; metal/DNAbp ratio 2.0, pH 6, 7 and 8",do not interact with plasmid (pBR322) DNA
same,shape of Stern-Volmer plot F0/F versus [Q],[6],positive deviation
same,IC50,[7],10.7 µM

# — paper PMC4863959 (Dalton transactions (Cambridge, England : 2003), 2016)
